Source: PubChem BioAssay (several laboratories)
This is a sample that favours compounds with a hit; in the whole collection about 5.7% have one here.
Calb FLC: affects C. albicans growth with fluconazole; C. albicans CaCi-2 (fluconazole-resistant clinical isolate) + fluconazole, Alamar Blue growth, 48 h; growth inhibition, % (concentration not given with the values); actives 0.57% (n = 300,000); AID 1979;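 active = growth inhibition above about 58% in most replicates, limit read from the data, passing the limit was not always enough; inconclusive = exactly half the replicates above a set limit; inactive = most replicates below a set limit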;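 note: all wells also contain fluconazole at 8 µg/ml as a sub-toxic cotreatment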
CSC inhib: cancer stem cell inhibition | cancer stem cell-like cells viability, luminescence | actives 1.1% (n = 300,000) | inhibition, % at 7.5 µM; in the data active = inhibition above about 75%; inconclusive = no clear call, values can overlap the other calls; tested in HMLE shEcad cells
Mdm2 MdmX PPI: disrupts the human Mdm2-MdmX interaction | O15151+Q00987 | SaOS-2 split-luciferase Mdm2/MdmX complementation, luminescence | inhibition, % at 8 µM | actives 3% (n = 330,000) | AID 485346;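 active = inhibition of at least 50% at 8 µM in the primary screen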
Target sequence (O15151 whole entry, looked up): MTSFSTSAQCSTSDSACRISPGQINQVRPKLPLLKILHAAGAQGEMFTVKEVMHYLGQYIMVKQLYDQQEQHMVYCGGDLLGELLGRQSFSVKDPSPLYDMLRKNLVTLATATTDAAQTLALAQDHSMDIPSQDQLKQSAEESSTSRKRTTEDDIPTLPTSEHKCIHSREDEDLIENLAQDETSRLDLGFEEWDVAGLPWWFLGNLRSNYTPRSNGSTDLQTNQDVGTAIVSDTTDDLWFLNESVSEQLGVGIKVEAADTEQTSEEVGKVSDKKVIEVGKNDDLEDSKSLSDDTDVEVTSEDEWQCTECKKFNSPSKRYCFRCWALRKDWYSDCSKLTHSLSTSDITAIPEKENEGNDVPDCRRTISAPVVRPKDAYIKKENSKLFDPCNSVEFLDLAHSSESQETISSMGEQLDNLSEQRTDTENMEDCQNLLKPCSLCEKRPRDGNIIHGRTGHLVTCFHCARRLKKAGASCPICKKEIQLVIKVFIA
Target sequence (Q00987 whole entry, looked up): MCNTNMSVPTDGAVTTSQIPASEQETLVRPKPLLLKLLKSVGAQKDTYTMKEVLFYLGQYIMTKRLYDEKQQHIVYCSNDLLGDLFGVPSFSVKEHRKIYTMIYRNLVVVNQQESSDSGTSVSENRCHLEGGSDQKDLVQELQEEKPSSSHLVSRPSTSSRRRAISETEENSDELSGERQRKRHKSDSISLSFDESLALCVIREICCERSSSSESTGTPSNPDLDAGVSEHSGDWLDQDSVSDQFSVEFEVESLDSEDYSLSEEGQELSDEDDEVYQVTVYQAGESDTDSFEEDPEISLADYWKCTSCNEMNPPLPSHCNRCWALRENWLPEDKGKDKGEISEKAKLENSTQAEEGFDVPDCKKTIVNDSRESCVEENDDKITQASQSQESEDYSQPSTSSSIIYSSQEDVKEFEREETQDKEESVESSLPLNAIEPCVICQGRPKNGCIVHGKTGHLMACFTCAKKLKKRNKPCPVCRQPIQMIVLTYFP
Beta apoptosis: blocks beta cell apoptosis | INS-1E cytokine-induced death, ATP luminescence, 48 h; percent of positive-control rescue, neutral wells zero | protection from apoptosis, % (no concentration beside the values) | actives 0.8% (n = 300,000) | AID 435005;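 active = Every replicate reaches about 75%, or at least half do and their mean reaches it too, limit read from the data; inconclusive = At least half of replicates reach the limit but their mean does not; inactive = Under half of replicates reach the limit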;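 note: higher means more ATP so stronger rescue from cytokine killing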
SKKanGAS inh: inhibitors of SKKanGAS S. pyogenes growth in kanamycin (SK-promoter or general growth effect). BacTiter-Glo, 6 h. inhibition, % at 7.5 µM. actives 1.3% (n = 300,000). AID 1662;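 active = mean replicate score, as percent of positive control median, at least 50; inconclusive = mean below 50 but one replicate at or above 50; inactive = mean and every replicate below 50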;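 note: strain carries kanamycin resistance gene driven by streptokinase promoter and grows in 40 µg/ml kanamycin; loss of luminescence reflects streptokinase promoter inhibition or plain growth inhibition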
T cruzi inh: T. cruzi replication inhibition; inhibition, % (test concentration not listed); T. cruzi beta-gal in NIH3T3, luminescence, 90 h; actives 1.4% (n = 300,000);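 active = mean inhibition across valid replicates above about 55%, limit read from the data; inconclusive = mean below that limit but half or more replicates reach it; inactive = mean below it, under half of replicates reach it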;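 note: signal also drops with host cell toxicity which is not excluded here; higher percent means less beta-gal luminescence so fewer parasites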
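compound dosing = single 50 nL compound addition per well in DMSO | material = NIH/3T3 host cells with β-galactosidase reporter T. cruzi | input = 5,000 host fibroblasts per well | timing = ≥90 h infection period, 3 h prior cell attachment | read-out basis = percent inhibition of parasite-derived β-gal signal | detection = GalScreen β-gal luminescence, detergent lysis, 60 min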
Mdm2-MdmX conf: confirmation of human Mdm2/MdmX interaction inhibitors; shares compounds with Mdm2 MdmX PPI; Mdm2-MdmX binding, luminescent assay; inhibition, % at 8 µM; actives 55% (n = 10,000); AID 489028; in the data active = inhibition above about 40%
Full FLuc ctr: full-length luciferase inhibition in Mdm2/MdmX counter-screen; shares compounds with Mdm2 MdmX PPI; SaOS-2 full-length luciferase counterscreen, luminescence; inhibition, % at 8 µM; actives 77% (n = 6,200); AID 504607;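 active = mean inhibition at 8 µM reaching about 37%, which flags the compound as non-specific, limit read from the data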;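 note: p53-null SaOS-2 cells with luciferase driven by a doxycycline-inducible promoter; compound on cells about two nights before reading with doxycycline added after day one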
Of the large screens only hits and unclear results are named; the others gave an inactive call (follow-up assays come after a bar, where shown).

O=C(NCc1ccccc1)c1nc(S(=O)(=O)Cc2ccccc2)ncc1Cl	Mdm2 MdmX PPI 74 | Mdm2-MdmX conf 67 | Full FLuc ctr inactive
O=C1C=C(c2cc3ccccc3s2)C[C@@H](c2ccc3c(c2)OCO3)C1	Mdm2 MdmX PPI 66.8 (no result: Calb FLC, SKKanGAS inh, T cruzi inh) | Mdm2-MdmX conf 41.3 | Full FLuc ctr 101.3
CC(C)C(=O)NC(c1ccccc1)c1cc([N+](=O)[O-])c2cccnc2c1O (stereo not given)	CSC inhib 147.4, Mdm2 MdmX PPI 81.2, Beta apoptosis 91.3, SKKanGAS inh 84.2 | Mdm2-MdmX conf 71.8 | Full FLuc ctr 41.8
CC(C)(C)c1ccc(C(=O)N2CCN(C(=O)c3cccs3)CC2)cc1	none (no result: Calb FLC, SKKanGAS inh, T cruzi inh)
CCOC(=O)Cc1csc(/N=C/c2c(O)n(-c3ccc(C)c(C)c3)c(=O)c3ccccc23)n1	Mdm2 MdmX PPI 73 | Mdm2-MdmX conf inactive
CCn1c(=O)c(C(=O)NCc2ccc(F)cc2)c(O)c2ccccc21	Calb FLC inconclusive
COc1cccc(-c2csc3ncnc(Sc4nnnn4C)c23)c1	Mdm2 MdmX PPI 98 (no result: Calb FLC, CSC inhib, SKKanGAS inh, T cruzi inh) | Mdm2-MdmX conf 80 | Full FLuc ctr inactive
O=C(Nc1nc(-c2ccccn2)cs1)c1ccco1	Mdm2 MdmX PPI 51, SKKanGAS inh 59 | Mdm2-MdmX conf inactive
Cc1ccc(OCC(=O)Nc2ccncc2)cc1	none
Cn1c(SCC(=O)O)nnc1-c1ccc(NC(=O)c2ccc(Cl)c(Cl)c2)cc1	none
CCCOc1ccc(N2C(=O)CC(SC(=N)N3N=C(c4ccccc4)CC3c3ccccc3)C2=O)cc1 (stereo not given)	Mdm2 MdmX PPI 60, T cruzi inh 68 | Mdm2-MdmX conf inactive | Full FLuc ctr 77
CC(C)c1nnc(NC(=O)CS(=O)(=O)Cc2ccccc2)s1	none
C=CCn1c(O)c(N=NC(=O)CNC(=O)Cc2ccccc2)c2ccccc21	none
Cc1ccc(NCc2ccc(O)c3ncccc23)cc1C	Calb FLC 65, Mdm2 MdmX PPI 78 | Mdm2-MdmX conf 64 | Full FLuc ctr 48
Cc1ccc(CN2CCNC(=O)C2CC(=O)NCc2cc(C)n(C)n2)cc1 (stereo not given)	none
O=C1N/C(=N\N=C\c2cccs2)SC1Cc1cccc(Cl)c1Cl (stereo not given)	Mdm2 MdmX PPI 82.8 | Mdm2-MdmX conf 61.7 | Full FLuc ctr 58.1
O=C(Nc1ccnn1C1CCN(Cc2cc(Cl)ccc2O)CC1)c1cccnc1	none
CC(=O)Nc1nonc1-c1nc2ccccc2n1C	none
Cn1cc(CN2CCc3c([nH]c4ccccc34)C2C(C)(C)C)cn1 (stereo not given)	none
COc1ccccc1C(=O)N/C(=C\c1cn(S(=O)(=O)N(C)C)c2ccccc12)C(=O)NCCN1CCOCC1	none
O=C(NC(=S)N1CCN(c2ccc(Cl)cc2[N+](=O)[O-])CC1)c1ccco1	none
Cc1nn(CCCC(=O)NC2CCC(C)CC2)c(=O)c2nn(-c3ccccc3)c(C)c12 (stereo not given)	none
CC(C)Oc1ccccc1/C=N/NC(=O)c1ccc(F)cc1	none
CN(C)CCCNC(=O)c1cc(Br)ccc1O	none
Cc1nnn(-c2nonc2N)c1C(=O)N/N=C/c1ccccc1O	Mdm2 MdmX PPI 56, Beta apoptosis 85 | Mdm2-MdmX conf 61 | Full FLuc ctr 51
CCC(C)(C)n1nnnc1C(c1ccncc1)N1CCN(c2cccc(OC)c2)CC1 (stereo not given)	none
N#Cc1cc(-c2ccccc2)oc1/N=C/c1ccccc1O	Mdm2 MdmX PPI 52.9 (no result: CSC inhib) | Mdm2-MdmX conf 57.2 | Full FLuc ctr 105.4
C=CCn1c(SCC(=O)N(CCOC)c2c(N)n(CCCC)c(=O)[nH]c2=O)nnc1-c1ccc(Cl)cc1	none
COc1cc(/C=C2\SC(=O)N(CCNC(=O)c3sc4cc(F)ccc4c3Cl)C2=O)cc(OC)c1OC	Mdm2 MdmX PPI 53.9 | Mdm2-MdmX conf inactive
CCn1c(=O)c(C(=O)NC(C)C)c(O)c2ccccc21	none
NS(=O)(=O)c1ccc(Sc2nc3ccccc3s2)c([N+](=O)[O-])c1	Mdm2 MdmX PPI 79 | Mdm2-MdmX conf 82 | Full FLuc ctr 56
O=c1oc2ccccc2c2c1ccc1ccccc12	none (no result: Calb FLC, CSC inhib, Beta apoptosis, SKKanGAS inh, T cruzi inh)
CCc1ccc(S(=O)(=O)/N=C2\C=C(Nc3ccc(C(=O)O)cc3)C(=O)c3ccccc32)cc1	Mdm2 MdmX PPI 80, Beta apoptosis 103, SKKanGAS inh 96 (no result: CSC inhib) | Mdm2-MdmX conf 52 | Full FLuc ctr inactive
O=C(CCc1ccccc1)NCC1(c2ccccc2)CCCC1	none
Cc1cc(NC(=O)CSCC(=O)Nc2ccccc2N2CCCCC2)no1	none
O=C(CCS(=O)(=O)c1ccccc1)N(CCCN1CCOCC1)c1nc2ccccc2s1	Mdm2 MdmX PPI 78.2 (no result: Beta apoptosis) | Mdm2-MdmX conf 43.0 | Full FLuc ctr 74.2
CCN(Cc1ccncc1)C(=O)c1cccc(S(=O)(=O)N2CCCCC2)c1	none (no result: Calb FLC, SKKanGAS inh, T cruzi inh)
CCOc1ccc2oc(C(=O)N(CC)CC(=O)Nc3c(F)cccc3F)c(C)c2c1	none
COc1ccc(-c2ccnc(-c3ccc(O)cc3)n2)cc1	Mdm2 MdmX PPI 52 | Mdm2-MdmX conf inactive | Full FLuc ctr 84
CSc1nc(N)nc2c1ncn2CC(=O)Nc1ccc(C)c(C)c1	none (no result: Calb FLC, SKKanGAS inh, T cruzi inh)
COc1ccc(C(C)(C)C)cc1NC(=O)CCc1c(C)noc1C	none (no result: Calb FLC, CSC inhib, SKKanGAS inh, T cruzi inh)
O=C(COC(=O)c1ccccc1[N+](=O)[O-])c1ccc2c(c1)OCO2	Mdm2 MdmX PPI 53.1 | Mdm2-MdmX conf 82.9 | Full FLuc ctr 148.2
O=C(/C=C/c1ccccc1)NC(NC(=S)Nc1cc(Cl)ccc1Cl)C(Cl)(Cl)Cl (stereo not given)	CSC inhib inconclusive, Mdm2 MdmX PPI 89.4, SKKanGAS inh 51.9, T cruzi inh 75.1 | Mdm2-MdmX conf 87.5 | Full FLuc ctr inactive
